Assay results from ChEMBL document CHEMBL1152833, “Synthesis of some novel N4-(naphtha[1,2-d]thiazol-2-yl)semicarbazides as potential anticonvulsants” (Eur J Med Chem, 2009).
Calls of active or inactive are those of the source.

Key:
[1] = system: Mus musculus; experiment: Anticonvulsant activity in ip dosed Swiss albino mouse assessed as minimum drug concentration required for inhibition of maximal electroshock-induced seizure in half or more of mouse after 4 hrs by MES test; assay type: functional
Summary of the method: (§1)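 Male Swiss albino mice (18–25 g) received compound i.p. at 30, 100 and 300 mg/kg. MES seizures were induced after 0.5 and 4 h, with a drop of 0.9% saline placed in the eye before the electrodes went on. Protection meant abolition of the hind-limb tonic extensor component. The tabulated value is the minimum dose protecting half or more of the mice.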

[2] = system: Mus musculus; experiment: Antioxidant activity against PTZ-induced decrease in superoxide dismutase activity in Swiss albino mouse brain assessed as enzyme units per mg of protein causing 50% inhibition in NBT reduction rate at 100 mg/kg, ip administered 30 mins before PTZ challenge measured after 4 hrs; assay type: functional; settings: route intraperitoneal
Summary of the method: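 Same mouse dosing: 100 mg/kg i.p. 30 min before PTZ 85 mg/kg, brains taken at 4 h. Total SOD was measured in the ethanol phase of an ethanol/chloroform (5:3) extract, as inhibition of NBT reduction by xanthine–xanthine oxidase. One unit gives 50% inhibition; activity is expressed per mg protein (Lowry). n=6, mean ± SEM.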

[3] = system: Mus musculus; experiment: Neurotoxicity in ip dosed Swiss albino mouse assessed as minimum drug concentration required for falling off the rotarod by half or more of mouse after 4 hrs by rotarod test; assay type: toxicity, organism-based; settings: in vivo
Summary of the method: (§2)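 Rotarod test in male Swiss albino mice (18–25 g) after i.p. dosing at 30, 100 and 300 mg/kg, read at 0.5 and 4 h. Mice falling within 30 s in a pre-check were excluded. Neurotoxicity was scored as the minimum dose at which half or more of the mice fell off the rod.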

[4] = system: Rattus norvegicus; experiment: Anticonvulsant activity against pentylenetetrazole-induced seizures in Wistar albino rat at 50 mg/kg, po up to 2 hrs by scPTZ test; assay type: functional, organism-based; set-up: dose 50 mg/kg
Summary of the method: (§3)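 Male Wistar rats (100–125 g) were given compound orally at 50 mg/kg. They were challenged with scPTZ at 70 mg/kg at 0.25, 0.5, 1.0 and 2.0 h, and seizures were watched for. Protection meant absence of clonic spasm lasting at least 5 s. The score is the number of rats protected out of four.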

[5] = system: Mus musculus; experiment: Anticonvulsant activity in ip dosed Swiss albino mouse assessed as minimum drug concentration required for inhibition of pentylenetetrazole-induced seizures in half or more of mouse after 0.5 hrs by scPTZ test; assay type: functional
Summary of the method: (§4)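 Male Swiss albino mice (18–25 g) were dosed i.p. at 30, 100 and 300 mg/kg, examined at 0.5 and 4 h. PTZ 85 mg/kg (CD97) was given and the animals were […]. Protection meant absence of any threshold convulsion, i.e. clonic spasm lasting at least 5 s. The value is the minimum dose active in half or more of the mice.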

[6] = system: Mus musculus; experiment: Anticonvulsant activity in ip dosed Swiss albino mouse assessed as minimum drug concentration required for inhibition of maximal electroshock-induced seizure in half or more of mouse after 0.5 hrs by MES test; assay type: functional; summary of the method: as §1
[7] = system: Mus musculus; experiment: Antioxidant activity against PTZ-induced lipid peroxidation in Swiss albino mouse brain assessed as malondialdehyde content per mg of protein at 100 mg/kg, ip preincubated for 30 mins before PTZ challenge measured after 4 hrs by TBARS assay; assay type: functional; settings: route intraperitoneal
Summary of the method: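 Mice were dosed 100 mg/kg i.p. 30 min before PTZ 85 mg/kg, and brains were homogenized after 4 h. For TBARS, homogenate supernatant was heated with SDS, acetic acid and 0.8% thiobarbituric acid at 95 °C for 1 h. The product was extracted into n-butanol/pyridine and read at 532 nm. Results are pmol MDA/mg protein, n=6, mean ± SEM.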

[8] = system: Mus musculus; experiment: Anticonvulsant activity in ip dosed Swiss albino mouse assessed as minimum drug concentration required for inhibition of pentylenetetrazole-induced seizures in half or more of mouse after 4 hrs by scPTZ test; assay type: functional; summary of the method: as §4
[9] = system: Rattus norvegicus; experiment: Neurotoxicity in Wistar albino rat at 50 mg/kg, po by rotarod test; assay type: toxicity, organism-based; set-up: dose 50 mg/kg, route oral; settings: in vivo
[10] = system: Mus musculus; experiment: Neurotoxicity in ip dosed Swiss albino mouse assessed as minimum drug concentration required for falling off the rotarod by half or more of mouse after 0.5 hrs by rotarod test; assay type: toxicity, organism-based; settings: in vivo; summary of the method: as §2
[11] = system: Rattus norvegicus; experiment: Anticonvulsant activity against pentylenetetrazole-induced seizures in Wistar albino rat at 50 mg/kg, po after 0.25 hrs by scPTZ test; assay type: functional, organism-based; set-up: dose 50 mg/kg
Summary of the method: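 Male Wistar rats (100-125 g), compound given orally at 50 mg/kg, then challenged with scPTZ at 70 mg/kg. Absence of such a convulsion counted as protection. Groups of four rats were scored at 0.25, 0.5, 1 and 2 h as number protected out of four.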

[12] = system: Mus musculus; experiment: Anticonvulsant activity against maximal electroshock-induced seizures in Swiss albino mouse at 300 mg/kg, ip after 0.5 hrs by MES test; assay type: functional, organism-based; set-up: dose 300 mg/kg; summary of the method: as §1
[13] = system: Mus musculus; experiment: Neurotoxicity in Swiss albino mouse at 300 mg/kg, ip after 0.5 hrs by rotarod test; assay type: toxicity, organism-based; set-up: dose 300 mg/kg, route intraperitoneal; settings: in vivo
Summary of the method: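 Male Swiss albino mice (18-25 g) received the compound i.p. at 30, 100 or 300 mg/kg and were tested on the rotarod 0.5 and 4 h later. Mice were pre-checked, and any that fell off within 30 s were excluded. Neurotoxicity was scored as falling off the rod. The value is the minimum dose affecting half or more of the mice.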

[14] = system: Mus musculus; experiment: Anticonvulsant activity against pentylenetetrazole-induced seizures in Swiss albino mouse at 300 mg/kg, ip after 4 hrs by scPTZ test; assay type: functional, organism-based; set-up: dose 300 mg/kg; summary of the method: as §4
[15] = system: Mus musculus; experiment: Anticonvulsant activity against maximal electroshock-induced seizures in Swiss albino mouse at 300 mg/kg, ip after 4 hrs by MES test; assay type: functional, organism-based; set-up: dose 300 mg/kg; summary of the method: as §1
[16] = system: Mus musculus; experiment: Neurotoxicity in Swiss albino mouse at 300 mg/kg, ip after 4 hrs by rotarod test; assay type: toxicity, organism-based; set-up: dose 300 mg/kg, route intraperitoneal; settings: in vivo; summary of the method: as §2
[17] = system: Rattus norvegicus; experiment: Anticonvulsant activity against pentylenetetrazole-induced seizures in Wistar albino rat at 50 mg/kg, po after 2 hrs by scPTZ test; assay type: functional, organism-based; set-up: dose 50 mg/kg; summary of the method: as §3
[18] = system: Mus musculus; experiment: Toxicity to Swiss albino mouse assessed as mortality following tonic extension at 300 mg/kg, ip after 4 hrs; assay type: organism-based; set-up: dose 300 mg/kg, route intraperitoneal; settings: in vivo
[19] = system: Mus musculus; experiment: Anticonvulsant activity against pentylenetetrazole-induced seizures in Swiss albino mouse at 300 mg/kg, ip after 0.5 hrs by scPTZ test; assay type: functional, organism-based; set-up: dose 300 mg/kg; summary of the method: as §4
[20] = system: Mus musculus; experiment: Toxicity to Swiss albino mouse assessed as mortality following tonic extension at 300 mg/kg, ip after 0.5 hrs; assay type: organism-based; set-up: dose 300 mg/kg, route intraperitoneal; settings: in vivo

Structure (SMILES)	Activity [1] [mg/kg]	Activity [3] [mg/kg]	Activity [5] [mg/kg]	Activity [6] [mg/kg]	Activity [8] [mg/kg]	Activity [10] [mg/kg]	Activity [12]	Activity [14]	Activity [15]	Activity [16]	other results
O=C(N/N=C/c1ccc(F)cc1)Nc1nc2c(ccc3ccccc32)s1	300	300	100	300	100	300					Activity [2]: 57; Activity [4]: Active; Activity [7]: 278 pmol; Activity [9]: Non-toxic
O=C(N/N=C/c1ccc(Br)cc1)Nc1nc2c(ccc3ccccc32)s1	100	300	100	100	100	100					Activity [2]: 60; Activity [4]: Active; Activity [7]: 292 pmol; Activity [9]: Non-toxic
CCC1(c2ccccc2)C(=O)NC(=O)NC1=O [PHENOBARBITAL]	30	300	30	100	30	100					
CCC1(C)CC(=O)NC1=O (stereo not drawn) [ETHOSUXIMIDE]			300				inactive	inactive	inactive	Non-toxic	Activity [11]: inactive; Activity [13]: Non-toxic
O=C(N/N=C/c1ccc([N+](=O)[O-])cc1)Nc1nc2c(ccc3ccccc32)s1	300	300	100	300	300	300					Activity [2]: 58; Activity [17]: inactive; Activity [7]: 309 pmol
C1CCc2nnnn2CC1 [PENTYLENETETRAZOL]											Activity [2]: 42; Activity [7]: 418 pmol
COc1ccc(OC)c(/C=N/NC(=O)Nc2nc3c(ccc4ccccc43)s2)c1				300		300			inactive	Non-toxic	Activity [18]: Toxic; Activity [19]: inactive
C/C(=N\NC(=O)Nc1nc2c(ccc3ccccc32)s1)c1ccccc1			300		300	100	inactive		inactive	Non-toxic	
O=C(N/N=C/c1ccc(Cl)cc1)Nc1nc2c(ccc3ccccc32)s1	100	300	300	100		100					Activity [18]: Toxic
CN(C)c1ccc(/C=N/NC(=O)Nc2nc3c(ccc4ccccc43)s2)cc1		300	300		300	300	inactive		inactive		
CCCC(CCC)C(=O)O [VALPROIC ACID]			300				inactive	inactive	inactive	Non-toxic	Activity [2]: 65; Activity [13]: Non-toxic; Activity [7]: 216 pmol
COc1cc(/C=N/NC(=O)Nc2nc3c(ccc4ccccc43)s2)cc(OC)c1OC	300	100		300	300	100					Activity [19]: inactive
O=C(N/N=C/c1ccccc1[N+](=O)[O-])Nc1nc2c(ccc3ccccc32)s1		100	300		300		inactive		inactive		Activity [13]: Non-toxic
COc1ccc(/C=N/NC(=O)Nc2nc3c(ccc4ccccc43)s2)cc1							inactive	inactive	inactive	Non-toxic	Activity [13]: Non-toxic; Activity [20]: Toxic
NC(=O)N1c2ccccc2C=Cc2ccccc21 [CARBAMAZEPINE]	100	300	100	30	300	100					
COc1cc(/C=N/NC(=O)Nc2nc3c(ccc4ccccc43)s2)cc(OC)c1							inactive	inactive	inactive	Non-toxic	Activity [13]: Non-toxic; Activity [20]: Toxic
O=C(N/N=C/c1ccccc1O)Nc1nc2c(ccc3ccccc32)s1		100	300	100	300	100			inactive		
COc1cc(/C=N/NC(=O)Nc2nc3c(ccc4ccccc43)s2)ccc1O	300	100	300	300	300	300					
O=C(N/N=C/c1ccccc1Cl)Nc1nc2c(ccc3ccccc32)s1	300				300	300	inactive			Non-toxic	Activity [19]: inactive
O=C(N/N=C/c1ccccc1)Nc1nc2c(ccc3ccccc32)s1		300	300	300	300	100			inactive		
O=C(N/N=C/c1ccc(O)cc1)Nc1nc2c(ccc3ccccc32)s1							inactive	inactive	inactive	Non-toxic	Activity [13]: Non-toxic; Activity [20]: Toxic
O=C1NC(=O)C(c2ccccc2)(c2ccccc2)N1 [PHENYTOIN]	30	100		30		100		inactive			Activity [19]: inactive
O=C(N/N=C1\C(=O)Nc2ccccc21)Nc1nc2c(ccc3ccccc32)s1	300	300	300			100	inactive	inactive			
